Assay results published in ChEMBL document CHEMBL1671627, “Increasing trends in antimicrobial resistance among clinically important anaerobes and Bacteroides fragilis isolates causing nosocomial infections: emerging resistance to carbapenems” (2008).
≈ marks a conversion by molar mass, not a printed value.

Legend:
[1] = system: Prevotella buccae; assay: Antibacterial activity against Prevotella buccae assessed as susceptible isolates by CLSI agar dilution method in presence of clavulanate; assay type: functional, Segatella buccae
Method in brief: (§1)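 Agar dilution per CLSI guidelines on nonduplicate anaerobic bloodstream isolates collected at NTUH, January to December 2006. Isolates were spotted by Steers replicator onto supplemented Brucella blood agar and incubated anaerobically for 48 h at 35°C. MIC was the lowest drug concentration that inhibited growth. B. fragilis ATCC 25285, B. thetaiotaomicron ATCC 29741 and E. lentum ATCC 43055 were run as QC in each run.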

[2] = system: Fusobacterium necrophorum; assay: Antibacterial activity against Fusobacterium necrophorum assessed as susceptible isolates by CLSI agar dilution method in presence of clavulanate; assay type: functional; method in brief: as §1
[3] = system: Clostridium septicum; assay: Antibacterial activity against beta-lactamase producing Clostridium septicum assessed as resistant isolates by CLSI agar dilution method in presence of clavulanate; assay type: functional
Method in brief: (§2)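 207 nonduplicate anaerobic blood isolates from patients with bloodstream infections at NTUH, collected January–December 2006. MICs were determined by agar dilution following CLSI guidelines. Inocula were applied with a Steers replicator onto supplemented Brucella blood agar and incubated 48 h at 35°C in an anaerobic chamber. MIC was the lowest concentration inhibiting growth. B. fragilis ATCC 25285, B. thetaiotaomicron ATCC 29741 and E. lentum ATCC 43055 served as controls in each run.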

[4] = system: Fusobacterium necrophorum; assay: Antibacterial activity against Fusobacterium necrophorum assessed as resistant isolates by CLSI agar dilution method in presence of clavulanate; assay type: functional; method in brief: as §2
[5] = system: Clostridium perfringens; assay: microbe, parasite or virus in culture; assay type: functional
[6] = system: Prevotella intermedia; assay: Antibacterial activity against Prevotella intermedia assessed as susceptible isolates by CLSI agar dilution method in presence of clavulanate; assay type: functional; method in brief: as §1
[7] = system: Phocaeicola vulgatus; assay: Antibacterial activity against beta-lactamase producing Bacteroides vulgatus assessed as resistant isolates by CLSI agar dilution method in presence of clavulanate; assay type: functional; method in brief: as §2
[8] = system: Clostridium tertium; assay: Antibacterial activity against beta-lactamase producing Clostridium tertium assessed as resistant isolates by CLSI agar dilution method in presence of clavulanate; assay type: functional; method in brief: as §2
[9] = system: Bacteroides thetaiotaomicron; assay: Antibacterial activity against beta-lactamase producing Bacteroides thetaiotaomicron by CLSI agar dilution method in presence of clavulanate; assay type: functional; method in brief: as §1
[10] = system: Peptostreptococcus anaerobius; assay: Antibacterial activity against beta-lactamase producing Peptostreptococcus anaerobius by CLSI agar dilution method in presence of clavulanate; assay type: functional
Method in brief: (§3)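 CLSI agar dilution MICs for anaerobic blood isolates (nonduplicate) collected from bloodstream-infection patients at a Taiwanese tertiary hospital, January–December 2006. Isolates were spotted by Steers replicator onto supplemented Brucella blood agar and incubated anaerobically for 48 h at 35°C. MIC was the lowest drug concentration inhibiting growth. Each run included B. fragilis ATCC 25285, B. thetaiotaomicron ATCC 29741 and E. lentum ATCC 43055 as quality-control strains.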

[11] = system: Parvimonas micra; assay: Antibacterial activity against beta-lactamase producing Micromonas micros assessed as resistant isolates by CLSI agar dilution method in presence of clavulanate; assay type: functional; method in brief: as §2
[12] = system: Parvimonas micra; assay: Antibacterial activity against beta-lactamase producing Micromonas micros by CLSI agar dilution method in presence of clavulanate; assay type: functional; method in brief: as §3
[13] = system: Fusobacterium mortiferum; assay: Antibacterial activity against Fusobacterium mortiferum assessed as resistant isolates by CLSI agar dilution method in presence of clavulanate; assay type: functional; method in brief: as §2
[14] = system: Fusobacterium nucleatum; assay: Antibacterial activity against Fusobacterium nucleatum assessed as resistant isolates by CLSI agar dilution method in presence of clavulanate; assay type: functional; method in brief: as §2
[15] = system: Prevotella bivia; assay: Antibacterial activity against Prevotella bivia assessed as resistant isolates by CLSI agar dilution method; assay type: functional
[16] = system: Bacteroides thetaiotaomicron; assay: Antibacterial activity against beta-lactamase producing Bacteroides thetaiotaomicron assessed as susceptible isolates by CLSI agar dilution method; assay type: functional
[17] = system: Bacteroides uniformis; assay: Antibacterial activity against beta-lactamase producing Bacteroides uniformis assessed as susceptible isolates by CLSI agar dilution method in presence of Tazobactam; assay type: functional; method in brief: as §1
[18] = system: Fusobacterium mortiferum; assay: Antibacterial activity against Fusobacterium mortiferum assessed as resistant isolates by CLSI agar dilution method in presence of Tazobactam; assay type: functional; method in brief: as §2
[19] = system: Clostridium paraputrificum; assay: Antibacterial activity against beta-lactamase producing Clostridium paraputrificum assessed as resistant isolates by CLSI agar dilution method; assay type: functional
[20] = system: Finegoldia magna; assay: Antibacterial activity against beta-lactamase producing Finegoldia magna by CLSI agar dilution method in presence of Tazobactam; assay type: functional; method in brief: as §3
[21] = system: Bacteroides fragilis; assay: Antibacterial activity against Bacteroides fragilis assessed as susceptible isolates by CLSI agar dilution method in presence of Tazobactam; assay type: functional; method in brief: as §1
[22] = system: Peptostreptococcus anaerobius; assay: Antibacterial activity against beta-lactamase producing Peptostreptococcus anaerobius assessed as resistant isolates by CLSI agar dilution method; assay type: functional
[23] = system: Bacteroides thetaiotaomicron; assay: Antibacterial activity against beta-lactamase producing Bacteroides thetaiotaomicron assessed as resistant isolates by CLSI agar dilution method; assay type: functional
[24] = system: Clostridium tertium; assay: Antibacterial activity against beta-lactamase producing Clostridium tertium assessed as susceptible isolates by CLSI agar dilution method; assay type: functional
[25] = system: Prevotella buccae; assay: Antibacterial activity against Prevotella buccae by CLSI agar dilution method; assay type: functional; conditions: Segatella buccae
[26] = system: Peptostreptococcus anaerobius; assay: Antibacterial activity against beta-lactamase producing Peptostreptococcus anaerobius by CLSI agar dilution method; assay type: functional
[27] = system: Fusobacterium mortiferum; assay: Antibacterial activity against Fusobacterium mortiferum by CLSI agar dilution method in presence of Tazobactam; assay type: functional; method in brief: as §1
[28] = system: Bacteroides thetaiotaomicron; assay: Antibacterial activity against beta-lactamase producing Bacteroides thetaiotaomicron by CLSI agar dilution method in presence of Tazobactam; assay type: functional; method in brief: as §1
[29] = system: Fusobacterium necrophorum; assay: Antibacterial activity against Fusobacterium necrophorum assessed as susceptible isolates by CLSI agar dilution method in presence of Tazobactam; assay type: functional; method in brief: as §1
[30] = system: Bacteroides uniformis; assay: Antibacterial activity against beta-lactamase producing Bacteroides uniformis by CLSI agar dilution method; assay type: functional
[31] = system: Phocaeicola vulgatus; assay: Antibacterial activity against beta-lactamase producing Bacteroides vulgatus assessed as resistant isolates by CLSI agar dilution method in presence of Tazobactam; assay type: functional; method in brief: as §2
[32] = system: Bacteroides fragilis; assay: Antibacterial activity against Bacteroides fragilis by CLSI agar dilution method in presence of Tazobactam; assay type: functional; method in brief: as §1
[33] = system: Clostridium perfringens; assay: microbe, parasite or virus in culture; assay type: functional; remark: listed apart in the source
[34] = system: Fusobacterium varium; assay: Antibacterial activity against Fusobacterium varium assessed as resistant isolates by CLSI agar dilution method in presence of Tazobactam; assay type: functional; method in brief: as §2
[35] = system: Prevotella intermedia; assay: Antibacterial activity against Prevotella intermedia by CLSI agar dilution method in presence of Tazobactam; assay type: functional; method in brief: as §1
[36] = system: Clostridium tertium; assay: Antibacterial activity against beta-lactamase producing Clostridium tertium assessed as susceptible isolates by CLSI agar dilution method in presence of Tazobactam; assay type: functional; method in brief: as §3
[37] = system: Peptoniphilus asaccharolyticus; assay: Antibacterial activity against beta-lactamase producing Peptoniphilus asaccharolyticus by CLSI agar dilution method in presence of Tazobactam; assay type: functional; method in brief: as §3

`CC1(C)S[C@@H]2[C@H](NC(=O)[C@H](N)c3ccc(O)cc3)C(=O)N2[C@H]1C(=O)O` [AMOXICILLIN] gave an Activity [1] of 81%, an Activity [2] of 89% and an Activity [3] of 4%. It also gave an Activity [4] of 7%, an MIC50 [5] of 0.5 µg/mL (≈ 1.37 µM) and an MIC90 [5] of 2 µg/mL (≈ 5.47 µM). It also gave an Activity [6] of 81%, an Activity [7] of 30% and an Activity [8] of 4%. For the same compound, the MIC [9] was 4 µg/mL, the MIC50 [9] was 4 µg/mL and the MIC90 [9] was 32 µg/mL. The MIC50 [10] was 0.25 µg/mL, the MIC90 [10] was 2 µg/mL and the Activity [11] was 3%. For the same compound, the MIC50 [12] was 0.25 µg/mL, the MIC90 [12] was 2 µg/mL and the Activity [13] was 7%. It also gave an Activity [14] of 7%.

`CCN1CCN(C(=O)N[C@@H](C(=O)N[C@@H]2C(=O)N3[C@@H]2SC(C)(C)[C@@H]3C(=O)O)c2ccccc2)C(=O)C1=O` [PIPERACILLIN] was tested, and the Activity [15] was 22%, the Activity [16] was 63% and the Activity [17] was 96%. The Activity [18] was 0%, the Activity [19] was 0% and the MIC [20] was 0.03 µg/mL. The MIC50 [20] was 0.03 µg/mL, the MIC90 [20] was 2 µg/mL and the Activity [21] was 95%. For the same compound, the Activity [22] was 3%, the Activity [23] was 37% and the Activity [24] was 100%. For the same compound, the MIC50 [25] was 16 µg/mL (≈ 30.9 µM), the MIC90 [25] was 128 µg/mL (≈ 247 µM) and the MIC50 [26] was 0.12 µg/mL (≈ 0.232 µM). For the same compound, the MIC90 [26] was 8 µg/mL (≈ 15.5 µM), the MIC50 [27] was 0.5 µg/mL and the MIC90 [27] was 2 µg/mL. The MIC50 [28] was 8 µg/mL, the MIC90 [28] was 32 µg/mL and the Activity [29] was 100%. The MIC50 [30] was greater than 128 µg/mL, the MIC90 [30] was greater than 128 µg/mL and the Activity [31] was 4%. It also gave an MIC50 [32] of 1 µg/mL, an MIC90 [32] of 8 µg/mL and an MIC50 [33] of 0.5 µg/mL (≈ 0.966 µM). It also gave an MIC90 [33] of 2 µg/mL (≈ 3.86 µM), an Activity [34] of 0% and an MIC [35] of 0.03 µg/mL. The MIC50 [35] was 0.03 µg/mL, the MIC90 [35] was 1 µg/mL and the Activity [36] was 100%. The MIC [37] was 0.03 µg/mL, the MIC50 [37] was 0.03 µg/mL and the MIC90 [37] was 2 µg/mL.
